Results as given in ChEMBL document CHEMBL4177595, “Design and synthesis of a novel series of orally active, selective somatostatin receptor 2 agonists for the treatment of type 2 diabetes” (Bioorg Med Chem, 2017).

What was measured:
[1] = molecular target: Somatostatin receptor type 2 (Homo sapiens, UniProt P30874); experiment: Displacement of [125I]somatostatin-14 (Tyr11) from human SSTR2 expressed in CHO dhfr cell membranes after 60 mins by TopCount scintillation counting method
In short: (§1)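 Membrane fractions were prepared from CHO dhfr- cells stably transfected with each human SSTR subtype, with a high-expressing single colony selected for each. Membranes in 25 mM Tris-HCl pH 7.4 with 0.1% BSA, EDTA and protease inhibitors were incubated with 50 pM [125I]SST-14 (Tyr11) and a range of compound concentrations for 60 min at room temperature. Excess SST-14 defined nonspecific binding. Samples were filtered on PEI-soaked GF/B filters before counting. IC50 came from pseudo-Hill fitting.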

[2] = Lipophilicity, log D of the compound; type: physicochemical; conditions: octanol/water
HepG2 = experiment: Induction of phospholipidosis in human HepG2 cells up to 50 uM after 24 hrs by NBD-PE fluorophore-based assay relative to amiodarone; type: cell-based; conditions: hepg2, 24 h
[3] = molecular target: Somatostatin receptor type 5 (Homo sapiens, UniProt P35346); experiment: Displacement of [125I]somatostatin-14 (Tyr11) from human SSTR5 expressed in CHO dhfr cell membranes after 60 mins by TopCount scintillation counting method; in short: as §1
Sequence of Somatostatin receptor type 5 (P35346 whole entry): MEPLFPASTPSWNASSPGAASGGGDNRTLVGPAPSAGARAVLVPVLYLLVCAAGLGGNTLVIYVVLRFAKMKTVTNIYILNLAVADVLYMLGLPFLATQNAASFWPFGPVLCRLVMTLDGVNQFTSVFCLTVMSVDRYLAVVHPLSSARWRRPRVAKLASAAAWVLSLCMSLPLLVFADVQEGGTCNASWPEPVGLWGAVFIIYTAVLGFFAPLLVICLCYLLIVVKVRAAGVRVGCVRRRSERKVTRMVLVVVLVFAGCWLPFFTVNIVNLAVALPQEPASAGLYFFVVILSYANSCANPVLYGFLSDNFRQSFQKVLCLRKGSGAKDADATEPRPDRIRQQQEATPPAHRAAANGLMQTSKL

[4] = molecular target: Somatostatin receptor type 1 (Homo sapiens, UniProt P30872); experiment: Displacement of [125I]somatostatin-14 (Tyr11) from human SSTR1 expressed in CHO dhfr cell membranes after 60 mins by TopCount scintillation counting method; in short: as §1
Sequence of Somatostatin receptor type 1 (P30872 whole entry): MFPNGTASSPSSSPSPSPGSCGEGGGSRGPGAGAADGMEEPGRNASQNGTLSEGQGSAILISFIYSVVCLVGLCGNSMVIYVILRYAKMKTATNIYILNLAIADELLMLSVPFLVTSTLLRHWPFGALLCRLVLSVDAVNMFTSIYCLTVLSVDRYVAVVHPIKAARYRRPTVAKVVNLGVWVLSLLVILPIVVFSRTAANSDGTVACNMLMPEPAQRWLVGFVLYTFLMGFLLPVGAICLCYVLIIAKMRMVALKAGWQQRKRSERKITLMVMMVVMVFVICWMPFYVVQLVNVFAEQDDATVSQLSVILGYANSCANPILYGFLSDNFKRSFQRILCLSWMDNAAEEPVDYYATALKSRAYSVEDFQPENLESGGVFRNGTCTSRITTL

[5] = molecular target: Somatostatin receptor type 3 (Homo sapiens, UniProt P32745); experiment: Displacement of [125I]somatostatin-14 (Tyr11) from human SSTR3 expressed in CHO dhfr cell membranes after 60 mins by TopCount scintillation counting method; in short: as §1
Sequence of Somatostatin receptor type 3 (P32745 whole entry): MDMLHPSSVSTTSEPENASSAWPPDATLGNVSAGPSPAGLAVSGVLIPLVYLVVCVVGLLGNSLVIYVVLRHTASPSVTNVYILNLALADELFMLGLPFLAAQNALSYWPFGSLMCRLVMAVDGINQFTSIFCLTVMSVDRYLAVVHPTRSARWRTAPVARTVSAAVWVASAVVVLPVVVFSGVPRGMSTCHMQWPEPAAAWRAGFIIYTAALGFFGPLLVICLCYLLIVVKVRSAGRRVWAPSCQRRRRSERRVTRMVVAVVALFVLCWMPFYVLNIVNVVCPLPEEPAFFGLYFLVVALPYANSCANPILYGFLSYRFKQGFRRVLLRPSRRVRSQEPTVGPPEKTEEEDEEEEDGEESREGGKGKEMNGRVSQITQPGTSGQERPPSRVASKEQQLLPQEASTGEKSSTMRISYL

[6] = molecular target: Somatostatin receptor type 4 (Homo sapiens, UniProt P31391); experiment: Displacement of [125I]somatostatin-14 (Tyr11) from human SSTR4 expressed in CHO dhfr cell membranes after 60 mins by TopCount scintillation counting method; in short: as §1
Sequence of Somatostatin receptor type 4 (P31391 whole entry): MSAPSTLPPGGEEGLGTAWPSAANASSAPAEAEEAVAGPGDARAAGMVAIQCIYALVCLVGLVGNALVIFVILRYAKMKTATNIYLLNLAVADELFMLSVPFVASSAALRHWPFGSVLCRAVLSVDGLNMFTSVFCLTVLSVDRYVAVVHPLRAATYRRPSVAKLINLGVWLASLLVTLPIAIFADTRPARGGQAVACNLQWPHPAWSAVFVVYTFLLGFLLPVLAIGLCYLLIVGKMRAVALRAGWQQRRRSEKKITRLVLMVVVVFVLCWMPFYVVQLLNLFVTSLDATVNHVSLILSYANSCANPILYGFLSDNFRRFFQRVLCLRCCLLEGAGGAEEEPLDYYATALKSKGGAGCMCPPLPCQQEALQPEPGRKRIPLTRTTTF

[7] = Plasma concentration in Sprague-Dawley rat at 0.3 mg/kg, iv after 5 mins; type: ADME, organism-based
[8] = AUC in Sprague-Dawley rat at 0.3 mg/kg, iv after 1 hr; type: ADME, organism-based; set-up: time < 1 hr, dose 0.3 mg/kg, route intravenous; conditions: in vivo
[9] = MRT in Sprague-Dawley rat at 0.3 mg/kg, iv; type: ADME, organism-based; conditions: in vivo
[10] = Volume of distribution at steady state in Sprague-Dawley rat at 0.3 mg/kg, iv after 1 hr; type: ADME, organism-based; conditions: in vivo, read-out: Vdss
[11] = Total clearance in Sprague-Dawley rat at 0.3 mg/kg, iv after 1 hr; type: ADME, organism-based; conditions: in vivo
[12] = Cmax in Sprague-Dawley rat at 1 mg/kg, po after 1 hr; type: ADME, organism-based; set-up: dose 1 mg/kg, route oral; conditions: in vivo
[13] = AUC in Sprague-Dawley rat at 1 mg/kg, po after 1 hr; type: ADME, organism-based; set-up: time < 1 hr, dose 1 mg/kg, route oral; conditions: in vivo
[14] = MRT in Sprague-Dawley rat at 1 mg/kg, po; type: ADME, organism-based; conditions: in vivo
[15] = Oral bioavailability in Sprague-Dawley rat at 1 mg/kg after 1 hr; type: ADME, organism-based; conditions: in vivo
[16] = Tmax in Sprague-Dawley rat at 1 mg/kg, po after 1 hr; type: ADME, organism-based; conditions: in vivo
Rattus norvegicus [17] = species on record: Rattus norvegicus; experiment: Inhibition of hypoglycemia-induced glucagon secretion in Sprague-Dawley rat pretreated for 1 hr followed by insulin addition measured after 30 mins post insulin secretion by radioimmunoassay; type: functional
In short: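 SD rats were given compound orally, then insulin 2 IU/kg s.c. 1 h after dosing. Tail-vein blood was drawn 30 min after insulin, and plasma glucagon was measured by radioimmunoassay. Values are means ± SD (n = 6), compared with vehicle by one-tailed Williams' test. ED50 was derived from the dose-response.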

Rattus norvegicus [18] = species on record: Rattus norvegicus; experiment: Antidiabetic activity in Wistar rat type 2 diabetic model assessed as inhibition of glucose excursion up to 60 mins by meal tolerance test; type: functional; conditions: 1 h, read-out: MED
In short: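 Female Wistar fatty rats were fasted overnight and then dosed orally with vehicle or compound, followed by a liquid meal challenge (20 kcal/kg). Plasma glucose was followed over time. The read-out was AUC of delta plasma glucose, and a minimum effective dose was determined.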

Sequence of Somatostatin receptor type 2 (P30874 whole entry): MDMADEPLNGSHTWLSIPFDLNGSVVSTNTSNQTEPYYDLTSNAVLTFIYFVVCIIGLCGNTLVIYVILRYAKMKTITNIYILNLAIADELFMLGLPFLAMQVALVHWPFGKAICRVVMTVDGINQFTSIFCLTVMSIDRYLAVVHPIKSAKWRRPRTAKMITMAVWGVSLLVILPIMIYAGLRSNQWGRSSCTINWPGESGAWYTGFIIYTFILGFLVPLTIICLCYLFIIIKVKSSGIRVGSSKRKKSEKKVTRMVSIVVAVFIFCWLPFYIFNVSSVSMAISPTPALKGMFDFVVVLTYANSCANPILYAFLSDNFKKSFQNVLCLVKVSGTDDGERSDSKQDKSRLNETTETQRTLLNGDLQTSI

Molecule `CCOc1ccc(CN(C)C)cc1NC(=O)[C@H](NC(=O)N1CCN(C(=O)C2CCC2)CC1)[C@@H](C)c1c[nH]c2ccccc12` has an IC50 [1] of 2.1 nM, a logD [2] of 0.73 and an Activity (HepG2) of 32%.
`CC(=O)c1ccc(CN(C)C)cc1NC(=O)[C@H](NC(=O)N1CCN(C(=O)C2CCC2)CC1)[C@@H](C)c1c[nH]c2ccccc12` gave an IC50 [1] of 1.8 nM, a logD [2] of 1.04 and an Activity (HepG2) of 46%.
In the case of `CCOc1ccc(CN(C)C)cc1NC(=O)[C@H](NC(=O)N1CCC(C(=O)c2nccs2)CC1)[C@@H](C)c1c[nH]c2ccccc12`, the IC50 [1] is reported as 2 nM, the logD [2] is reported as 1.35 and the Activity (HepG2) is reported as 74%.
For `CC(=O)c1ccc(CN(C)C)cc1NC(=O)[C@H](NC(=O)N1CCN(C(=O)C(C)(C)C)CC1)[C@@H](C)c1c[nH]c2ccccc12`, the IC50 [1] was 0.98 nM, the logD [2] was 0.68 and the Activity (HepG2) was 36%.
`CCOc1ccc(CN(C)C)cc1NC(=O)[C@H](NC(=O)N1CCC(C(=O)c2ccco2)CC1)[C@@H](C)c1c[nH]c2ccccc12` gave an IC50 [1] of 2.3 nM, a logD [2] of 1.14 and an Activity (HepG2) of 54%.
For `C[C@@H](c1c[nH]c2ccccc12)[C@@H](NC(=O)N1CCN(C(=O)C(C)(C)C)CC1)C(=O)Nc1cc(CN(C)C)ccc1OC(F)(F)F`, the IC50 [1] was 2.8 nM, the logD [2] was 2.18 and the Activity (HepG2) was 48%.
In the case of `CCOc1ccc(CN(C)C)cc1NC(=O)[C@H](NC(=O)N1CCN(c2ccc(F)cc2)CC1)[C@@H](C)c1c[nH]c2ccccc12`, the IC50 [1] is reported as 0.2 nM, the logD [2] is reported as 2.22 and the Activity (HepG2) is reported as 99%.
`C[C@@H](c1c[nH]c2ccccc12)[C@@H](NC(=O)N1CCN(c2ccc(F)cc2)C(=O)C1)C(=O)Nc1cc(CN(C)C)ccc1OC(F)(F)F` showed an IC50 [1] of 0.53 nM, a logD [2] of 2.73 and an Activity (HepG2) of 50%.
For `CC(=O)c1ccc(CN(C)C)cc1NC(=O)[C@H](NC(=O)N1CCN(c2ccc(F)cc2)C(=O)C1)[C@@H](C)c1c[nH]c2ccccc12`, the IC50 [1] was 0.31 nM, the logD [2] was 1.59 and the Activity (HepG2) was 37%.
In the case of `CCOc1ccc(CN(C)C)cc1NC(=O)[C@H](NC(=O)N1CCC(c2ccccc2)CC1)[C@@H](C)c1c[nH]c2ccccc12`, the IC50 [1] is reported as 0.2 nM, the IC50 [3] is reported as > 100 nM and the logD [2] is reported as 3. For the same molecule, the Activity (HepG2) was 111%.
Work on `CCOc1ccc(CN(C)C)cc1NC(=O)[C@H](NC(=O)N1CCN(C(=O)C(C)(C)C)CC1)[C@@H](C)c1c[nH]c2ccccc12` yielded an IC50 [1] of 2.3 nM, a logD [2] of 1.09 and an Activity (HepG2) of 38%.
With `CCOc1ccc(CN(C)C)cc1NC(=O)[C@H](NC(=O)N1CCC(C(=O)C(C)C)CC1)[C@@H](C)c1c[nH]c2ccccc12` the IC50 [1] was 1.1 nM, the logD [2] was 1.5 and the Activity (HepG2) was 63%.
Molecule `CCOc1ccc(CN(C)C)cc1NC(=O)[C@H](NC(=O)N1CCC(C(=O)c2cccs2)CC1)[C@@H](C)c1c[nH]c2ccccc12` has an IC50 [1] of 0.58 nM, a logD [2] of 1.89 and an Activity (HepG2) of 98%.
`CC(=O)c1ccc(CN(C)C)cc1NC(=O)[C@H](NC(=O)N1CCN(c2ccc(F)cc2C)C(=O)C1)[C@@H](C)c1c[nH]c2ccccc12` showed an IC50 [1] of 0.24 nM, a logD [2] of 1.81 and an Activity (HepG2) of 30%.
For `CC(=O)c1ccc(CN(C)C)cc1NC(=O)[C@H](NC(=O)N1CCC(C(=O)c2cccs2)CC1)[C@@H](C)c1c[nH]c2ccccc12`, the IC50 [1] was 0.68 nM, the logD [2] was 1.84 and the Activity (HepG2) was 91%.
`CCOc1ccc(CN(C)C)cc1NC(=O)[C@H](NC(=O)N1CCC(C(=O)C2CCC2)CC1)[C@@H](C)c1c[nH]c2ccccc12` gave an IC50 [1] of 0.6 nM, a logD [2] of 1.55 and an Activity (HepG2) of 75%.
`CCOc1ccc(CN(C)C)cc1NC(=O)[C@H](NC(=O)N1CCN(c2ccc(F)cc2C)C(=O)C1)[C@@H](C)c1c[nH]c2ccccc12` gave an IC50 [1] of 0.2 nM, a logD [2] of 1.86 and an Activity (HepG2) of 47%.
Work on `CCOc1ccc(CN(C)C)cc1NC(=O)[C@H](NC(=O)N1CCC(C(=O)c2ccccn2)CC1)[C@@H](C)c1c[nH]c2ccccc12` yielded an IC50 [1] of 2.6 nM, a logD [2] of 1.57 and an Activity (HepG2) of 81%.
For `CCOc1ccc(CN(C)C)cc1NC(=O)[C@H](NC(=O)N1CCN(c2ccc(F)cc2)C(=O)C1)[C@@H](C)c1c[nH]c2ccccc12`, the IC50 [1] was 0.2 nM, the logD [2] was 1.65 and the Activity (HepG2) was 36%.
For `CC(=O)c1ccc(CN(C)C)cc1NC(=O)[C@H](NC(=O)N1CCC(C(=O)C(C)C)CC1)[C@@H](C)c1c[nH]c2ccccc12`, the IC50 [1] was 2 nM, the logD [2] was 1.44 and the Activity (HepG2) was 58%.
`CC(=O)c1ccc(CN(C)C)cc1NC(=O)[C@H](NC(=O)N1CCC(C(=O)C2CCC2)CC1)[C@@H](C)c1c[nH]c2ccccc12` showed an IC50 [1] of 0.69 nM, a logD [2] of 1.5 and an Activity (HepG2) of 84%.
For `CCOc1ccc(CN(C)C)cc1NC(=O)[C@H](NC(=O)N1CCC(C(=O)CC(C)C)CC1)[C@@H](C)c1c[nH]c2ccccc12`, the IC50 [1] was 0.89 nM, the logD [2] was 2.01 and the Activity (HepG2) was 76%.
In the case of `Cc1cc(F)ccc1N1CCN(C(=O)N[C@@H](C(=O)Nc2cc(CN(C)C)ccc2OC(F)(F)F)[C@@H](C)c2c[nH]c3ccccc23)CC1=O`, the IC50 [4] is reported as 5100 nM, the IC50 [1] is reported as 0.17 to 0.27 nM and the IC50 [5] is reported as 360 nM. It also gave an IC50 [6] of 100 nM, an IC50 [3] of 1700 nM and a logD [2] of 2.95. It also gave an Activity (HepG2) of 58%, a concentration at 5 min [7] of 194 ng/mL and an AUC at 1 h [8] of 119 ng·h/mL. It also gave an MRT [9] of 2.57 h, a Vd [10] of 6.63 L/kg and a clearance [11] of 43.5 mL/min/kg. For the same molecule, the Cmax [12] was 10.3 ng/mL, the AUC at 1 h [13] was 22.9 ng·h/mL and the MRT [14] was 5.69 h. The bioavailability [15] was 5.8%, the Tmax [16] was 0.83 h and the ED50 (Rattus norvegicus [17]) was 1.1 mg/kg. The minimal effective dose (Rattus norvegicus [18]) was 3 mg/kg.
Molecule `CCCCc1oc2ccccc2c1C(=O)c1cc(I)c(OCCN(CC)CC)c(I)c1` [AMIODARONE] has an Activity (HepG2) of 100%.
